Reference: ChEMBL document CHEMBL3526048, “In vitro metabolism of rivoglitazone, a novel peroxisome proliferator-activated receptor γ agonist, in rat, monkey, and human liver microsomes and freshly isolated hepatocytes” (Drug Metab Dispos, 2011)

Legend:
[1] = Drug metabolism in monkey hepatocytes assessed as formation of 3-(4-((6-methoxy-1-methyl-1H-benzo[d]imidazol-2-yl)methoxy)phenyl)-2-(methylsulfonyl)propanamide at 30 uM after 3 hrs by radio-HPLC/LC-MS/MS analysis in presence of NADPH-generating system/SAM; settings: cynomolgus monkey
[2] = molecular target: T1, Cytochrome P450 2C19 (Homo sapiens, UniProt P33261); assay: Activity of human CYP2C19 expressed in microsomes isolated from baculovirus infected insect cell assessed as enzyme-mediated 5-(4-((6-hydroxy-1-methyl-1H-benzo[d]imidazol-2-yl)methoxy)benzyl)thiazolidine-2,4-dione formation at 20 uM after 2 hrs by radio-HPLC/LC-MS/MS analysis in presence of NADPH-generating system and NADPH-generating system/SAM; assay type: ADME
Outline: (§1)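 Baculovirus/insect-cell microsomes expressing single human CYPs, 1 mg/ml protein, with 50 mM potassium phosphate (pH 7.4) or 100 mM Tris-HCl (pH 7.5). NADPH-generating system: 2 mM NADP⁺, 20 mM glucose 6-phosphate, 2 units/ml G6PDH, 10 mM MgCl₂. [¹⁴C]rivoglitazone at 20 μM, 2 h at 37°C with shaking. Control used insect-cell control supersomes. Stopped with acetonitrile; supernatant concentrated under nitrogen; metabolites analysed by radio-HPLC, LC-MS and LC-MS/MS.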

[3] = molecular target: T2, Cytochrome P450 2C8 (Homo sapiens, UniProt P10632); assay: Activity of human CYP2C8 expressed in microsomes isolated from baculovirus infected insect cell assessed as enzyme-mediated 2-((4-((2,4-dioxothiazolidin-5-yl)methyl)phenoxy)methyl)-1-methyl-1H-benzo[d]imidazol-6-yl hydrogen sulfate formation at 20 uM after 2 hrs by radio-HPLC/LC-MS/MS analysis; assay type: ADME
T2 sequence (P10632 whole entry): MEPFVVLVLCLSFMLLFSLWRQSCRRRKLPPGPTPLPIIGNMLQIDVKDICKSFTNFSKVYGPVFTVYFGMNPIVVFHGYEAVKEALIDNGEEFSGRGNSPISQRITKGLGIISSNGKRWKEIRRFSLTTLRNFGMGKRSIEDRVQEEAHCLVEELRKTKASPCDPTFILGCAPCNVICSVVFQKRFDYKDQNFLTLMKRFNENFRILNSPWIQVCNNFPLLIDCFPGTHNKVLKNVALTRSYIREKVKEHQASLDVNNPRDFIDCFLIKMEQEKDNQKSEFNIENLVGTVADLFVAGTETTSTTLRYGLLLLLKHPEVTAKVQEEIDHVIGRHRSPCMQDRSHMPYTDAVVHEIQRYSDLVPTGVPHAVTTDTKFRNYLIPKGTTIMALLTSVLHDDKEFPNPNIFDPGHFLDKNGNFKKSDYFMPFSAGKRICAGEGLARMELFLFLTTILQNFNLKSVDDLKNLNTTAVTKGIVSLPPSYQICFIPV
Outline: as §1

[4] = molecular target: T3, Cytochrome P450 1A2 (Homo sapiens, UniProt P05177); assay: Activity of human CYP1A2 expressed in microsomes isolated from baculovirus infected insect cell assessed as enzyme-mediated 2-amino-3-((1-carboxy-2-(4-((6-methoxy-1-methyl-1H-benzo[d]imidazol-2-yl)methoxy)phenyl)ethyl)disulfanyl)propanoic acid formation at 20 uM after 2 hrs by radio-HPLC/LC-MS/MS analysis; assay type: ADME
T3 sequence (P05177 whole entry): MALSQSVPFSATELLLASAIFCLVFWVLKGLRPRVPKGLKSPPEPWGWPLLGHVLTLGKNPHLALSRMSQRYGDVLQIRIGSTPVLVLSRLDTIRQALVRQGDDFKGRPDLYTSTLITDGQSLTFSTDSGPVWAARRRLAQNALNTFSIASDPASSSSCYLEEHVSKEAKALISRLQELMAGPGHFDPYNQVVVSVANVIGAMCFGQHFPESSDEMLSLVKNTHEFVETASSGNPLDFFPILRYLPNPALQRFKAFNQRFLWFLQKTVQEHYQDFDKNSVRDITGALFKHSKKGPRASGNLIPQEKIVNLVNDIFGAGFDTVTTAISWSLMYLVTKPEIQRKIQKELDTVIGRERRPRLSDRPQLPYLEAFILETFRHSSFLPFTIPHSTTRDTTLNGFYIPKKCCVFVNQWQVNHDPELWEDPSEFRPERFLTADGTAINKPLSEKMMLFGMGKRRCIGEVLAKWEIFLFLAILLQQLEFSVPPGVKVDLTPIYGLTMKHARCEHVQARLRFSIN
Outline: as §1

[5] = system: Liver microsome; assay: Drug metabolism in Sprague-Dawley rat liver microsomes assessed as formation of 2-mercapto-3-(4-((6-methoxy-1-methyl-1H-benzo[d]imidazol-2-yl)methoxy)phenyl)propanoic acid at 20 uM after 2 to 4 hrs by radio-HPLC/LC-MS/MS analysis in presence of UDPGA, UDPGA/SAM and NADPH-generating system; assay type: ADME
[6] = molecular target: Cytochrome P450 3A4 (Homo sapiens, UniProt P08684); assay: Activity of human CYP3A4 expressed in microsomes isolated from baculovirus infected insect cell assessed as enzyme-mediated (2S,3S,4S,5R,6R)-3,4,5-trihydroxy-6-(5-(4-((6-methoxy-1-methyl-1H-benzo[d]imidazol-2-yl)methoxy)benzyl)-2,4-dioxothiazolidin-3-yl)tetrahydro-2H-pyran-2-carboxylic acid formation at 20 uM after 2 hrs by radio-HPLC/LC-MS/MS analysis in presence of UDPGA and UDPGA/SAM; assay type: ADME
[7] = molecular target: T4, UDP-glucuronosyltransferase 1A10 (Homo sapiens, UniProt Q9HAW8); assay: Activity of human UGT1A10 expressed in microsomes isolated from baculovirus infected insect cell assessed as enzyme-mediated 2-mercapto-3-(4-((6-methoxy-1-methyl-1H-benzo[d]imidazol-2-yl)methoxy)phenyl)propanoic acid formation at 20 uM after 4 hrs by radio-HPLC/LC-MS/MS analysis in presence of UDPGA; assay type: ADME
T4 sequence (Q9HAW8 whole entry): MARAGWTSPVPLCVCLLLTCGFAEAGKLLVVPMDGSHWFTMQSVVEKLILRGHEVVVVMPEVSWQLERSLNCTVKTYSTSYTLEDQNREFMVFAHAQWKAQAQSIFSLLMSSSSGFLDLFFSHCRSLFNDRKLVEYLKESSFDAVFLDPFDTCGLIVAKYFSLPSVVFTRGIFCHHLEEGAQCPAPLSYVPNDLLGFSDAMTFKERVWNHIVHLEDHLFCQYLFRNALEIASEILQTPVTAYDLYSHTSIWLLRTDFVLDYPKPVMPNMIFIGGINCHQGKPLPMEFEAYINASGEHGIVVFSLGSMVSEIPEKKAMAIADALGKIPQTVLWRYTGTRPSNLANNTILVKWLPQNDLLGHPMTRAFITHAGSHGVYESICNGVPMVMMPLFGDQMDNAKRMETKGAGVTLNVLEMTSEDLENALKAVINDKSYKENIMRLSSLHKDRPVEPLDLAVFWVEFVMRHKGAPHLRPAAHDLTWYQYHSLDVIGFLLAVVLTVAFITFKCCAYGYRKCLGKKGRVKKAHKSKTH
Outline: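 Alamethicin (50 μg/mg protein, 15 min on ice) pretreated expressed human UGT microsomes (1 mg/ml protein) from baculovirus-infected insect cells. Incubation with [¹⁴C]rivoglitazone (20 μM) in 100 mM Tris-HCl (pH 7.5) with 10 mM MgCl₂, started by 5 mM UDPGA, 4 h at 37°C with shaking. UGT insect-cell control supersomes were run alongside. Acetonitrile stop, concentrated supernatant analysed by radio-HPLC, LC-MS and LC-MS/MS.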

[8] = molecular target: T1, Cytochrome P450 2C19; assay: Activity of human CYP2C19 expressed in microsomes isolated from baculovirus infected insect cell assessed as enzyme-mediated 2-mercapto-3-(4-((6-methoxy-1-methyl-1H-benzo[d]imidazol-2-yl)methoxy)phenyl)propanoic acid formation at 20 uM after 2 hrs by radio-HPLC/LC-MS/MS analysis in presence of NADPH-generating system; assay type: ADME
Outline: as §1

T1 sequence (P33261 whole entry): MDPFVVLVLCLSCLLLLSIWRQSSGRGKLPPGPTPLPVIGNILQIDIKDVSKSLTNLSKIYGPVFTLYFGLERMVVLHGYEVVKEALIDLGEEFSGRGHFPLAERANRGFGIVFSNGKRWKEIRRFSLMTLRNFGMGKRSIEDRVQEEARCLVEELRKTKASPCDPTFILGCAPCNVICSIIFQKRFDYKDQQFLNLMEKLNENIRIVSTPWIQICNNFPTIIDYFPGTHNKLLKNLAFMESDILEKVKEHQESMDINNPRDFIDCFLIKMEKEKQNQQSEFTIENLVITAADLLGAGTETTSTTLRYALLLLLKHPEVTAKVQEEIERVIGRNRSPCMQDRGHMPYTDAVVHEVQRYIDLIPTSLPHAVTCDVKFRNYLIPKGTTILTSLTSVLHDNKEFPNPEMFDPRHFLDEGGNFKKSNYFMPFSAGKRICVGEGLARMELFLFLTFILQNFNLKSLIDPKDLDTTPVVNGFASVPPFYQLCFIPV
Chain of Cytochrome P450 3A4 (P08684 whole entry): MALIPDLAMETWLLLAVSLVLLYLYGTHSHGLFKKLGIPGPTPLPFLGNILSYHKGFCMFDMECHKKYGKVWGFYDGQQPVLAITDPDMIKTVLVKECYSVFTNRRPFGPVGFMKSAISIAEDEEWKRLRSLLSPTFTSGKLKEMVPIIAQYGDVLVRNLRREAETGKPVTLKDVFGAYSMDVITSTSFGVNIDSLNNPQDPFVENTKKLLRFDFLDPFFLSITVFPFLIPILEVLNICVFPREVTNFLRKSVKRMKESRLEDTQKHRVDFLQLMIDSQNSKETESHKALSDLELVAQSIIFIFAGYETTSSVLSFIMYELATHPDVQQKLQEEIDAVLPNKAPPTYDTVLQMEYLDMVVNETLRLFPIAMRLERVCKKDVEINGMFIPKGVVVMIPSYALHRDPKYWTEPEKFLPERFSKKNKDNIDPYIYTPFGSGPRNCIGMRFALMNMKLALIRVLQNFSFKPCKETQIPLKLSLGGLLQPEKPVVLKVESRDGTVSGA

Drug metabolism [1]: metabolite_not_detected
Drug metabolism [2]: metabolite_detected
Drug metabolism [3]: metabolite_not_detected
Drug metabolism [4]: metabolite_not_detected
Drug metabolism [5]: metabolite_detected
Drug metabolism [6]: metabolite_not_detected
Drug metabolism [7]: metabolite_not_detected
Drug metabolism [8]: metabolite_detected
SMILES: COc1ccc2nc(COc3ccc(C[14CH]4SC(=O)NC4=O)cc3)n(C)c2c1.Cl (racemic)
